Results: ChEMBL document CHEMBL3745639, “Structure-activity relationships for lipoprotein lipase agonists that lower plasma triglycerides in vivo” (Eur J Med Chem, 2015)

What was measured:
[1] = Half life in human hepatocytes at 1 uM; format: ADME, cell-based, Hepatocyte
How it was run: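 Freshly isolated human hepatocytes (0.5 x 10⁶ cells/ml) in Williams medium E with compound at 1 μM. Reaction started by adding cells. Sampled at 0, 10, 30 and 60 min in duplicate, quenched with acetonitrile containing warfarin, then LC-MS/MS.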

Bile acid receptor = biological target: T1, Bile acid receptor (Homo sapiens, UniProt Q96RI1); assay: Agonist activity at FXR (unknown origin)
T1 sequence (Q96RI1 whole entry): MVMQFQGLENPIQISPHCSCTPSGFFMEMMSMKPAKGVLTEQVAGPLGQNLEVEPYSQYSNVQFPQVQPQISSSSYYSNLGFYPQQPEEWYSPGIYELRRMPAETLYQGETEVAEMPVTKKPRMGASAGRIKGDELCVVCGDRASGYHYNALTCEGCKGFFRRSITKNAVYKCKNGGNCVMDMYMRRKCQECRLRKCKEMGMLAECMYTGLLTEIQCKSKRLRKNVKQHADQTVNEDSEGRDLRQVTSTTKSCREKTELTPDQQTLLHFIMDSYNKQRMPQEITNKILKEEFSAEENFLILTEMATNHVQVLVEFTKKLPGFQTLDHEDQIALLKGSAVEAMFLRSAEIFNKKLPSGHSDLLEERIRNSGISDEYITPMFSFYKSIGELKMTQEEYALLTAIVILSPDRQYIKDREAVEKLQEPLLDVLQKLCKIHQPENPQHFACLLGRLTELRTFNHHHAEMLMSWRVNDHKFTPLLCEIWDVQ
How it was run: (§1)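 Single agonist-mode profiling at ten concentrations against FXR, PPARα, PPARγ and RXRα, run as an outside screening service.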

[2] = biological target: T2, Retinoic acid receptor RXR-alpha (Homo sapiens, UniProt P19793); assay: Agonist activity at RXRalpha (unknown origin); how it was run: as §1
T2 sequence (P19793 whole entry): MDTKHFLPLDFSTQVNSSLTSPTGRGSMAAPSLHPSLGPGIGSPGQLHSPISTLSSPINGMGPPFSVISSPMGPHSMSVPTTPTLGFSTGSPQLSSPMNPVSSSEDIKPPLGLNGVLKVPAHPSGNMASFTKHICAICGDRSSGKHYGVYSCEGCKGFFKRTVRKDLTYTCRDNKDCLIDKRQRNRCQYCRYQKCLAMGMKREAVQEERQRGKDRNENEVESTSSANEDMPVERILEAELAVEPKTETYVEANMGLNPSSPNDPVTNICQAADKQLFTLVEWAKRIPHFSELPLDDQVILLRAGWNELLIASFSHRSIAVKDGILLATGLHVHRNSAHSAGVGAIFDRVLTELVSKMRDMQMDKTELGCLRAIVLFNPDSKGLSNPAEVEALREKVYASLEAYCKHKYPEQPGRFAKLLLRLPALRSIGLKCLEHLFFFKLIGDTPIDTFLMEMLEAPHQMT

[3] = Efflux ratio of apparent permeability from basolateral to apical over apical to basolateral side in human Caco2 cells at 10 uM after 15 to 60 mins; format: ADME, cell-based; conditions: Caco-2
[4] = biological target: T3, Lipoprotein lipase (Bos taurus) (UniProt P11151); assay: Induction of bovine LPL stabilization using intralipid as substrate at 25 uM preincubated for 10 mins with human recombinant ANGPTL4 followed by substrate addition measured after 45 mins relative to control
T3 sequence (whole entry): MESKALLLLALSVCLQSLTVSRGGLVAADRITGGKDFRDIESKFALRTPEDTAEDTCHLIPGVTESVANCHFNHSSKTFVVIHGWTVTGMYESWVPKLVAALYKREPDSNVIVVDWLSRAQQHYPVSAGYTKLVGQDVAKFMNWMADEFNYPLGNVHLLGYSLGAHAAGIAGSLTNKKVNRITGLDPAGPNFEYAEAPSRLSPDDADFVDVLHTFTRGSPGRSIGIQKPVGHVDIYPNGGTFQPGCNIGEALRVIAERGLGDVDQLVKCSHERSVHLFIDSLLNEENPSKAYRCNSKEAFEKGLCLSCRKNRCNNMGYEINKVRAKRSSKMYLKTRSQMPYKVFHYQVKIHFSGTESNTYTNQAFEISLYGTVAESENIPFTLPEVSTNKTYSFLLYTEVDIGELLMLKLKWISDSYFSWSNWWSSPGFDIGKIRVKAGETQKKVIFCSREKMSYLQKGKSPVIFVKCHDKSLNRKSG
How it was run: (§2)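 Compound in DMSO in buffer (50 mM potassium phosphate pH 7.4, 0.15 M NaCl, 0.01% Triton X-100), with human ANGPTL4 N-terminal fragment (aa 26-184, 75 nM final) and bovine LPL (15 nM final). Preincubated 10 min at 25 °C with shaking. Stopped after 45 min with 2.5% Triton X-100, and NEFA measured enzymatically. Activity normalised between DMSO+LPL+ANGPTL4 (0%) and DMSO+LPL (100%).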

[5] = biological target: T4, Peroxisome proliferator-activated receptor alpha (Homo sapiens, UniProt Q07869); assay: Agonist activity at PPARalpha (unknown origin); how it was run: as §1
T4 sequence (Q07869 whole entry): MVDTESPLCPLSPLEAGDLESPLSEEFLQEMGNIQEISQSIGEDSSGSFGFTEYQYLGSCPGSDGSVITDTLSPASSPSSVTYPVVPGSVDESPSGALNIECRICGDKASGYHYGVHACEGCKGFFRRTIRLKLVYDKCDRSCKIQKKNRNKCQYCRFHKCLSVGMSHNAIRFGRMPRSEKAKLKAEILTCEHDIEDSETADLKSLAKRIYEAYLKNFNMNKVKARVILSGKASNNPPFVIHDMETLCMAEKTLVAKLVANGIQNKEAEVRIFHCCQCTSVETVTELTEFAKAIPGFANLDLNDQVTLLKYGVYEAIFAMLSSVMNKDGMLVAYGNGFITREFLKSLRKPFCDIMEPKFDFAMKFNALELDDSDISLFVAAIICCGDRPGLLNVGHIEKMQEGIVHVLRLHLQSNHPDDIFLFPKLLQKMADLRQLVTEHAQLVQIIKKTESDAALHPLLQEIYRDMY

Lipoprotein lipase = biological target: T5, Lipoprotein lipase (Bos taurus, UniProt P11151); assay: Induction of bovine LPL stabilization using intralipid as substrate preincubated for 10 mins with human recombinant ANGPTL4 followed by substrate addition measured after 45 mins relative to control; how it was run: as §2
T5 sequence (P11151 whole entry): T3 sequence (whole entry)

[6] = Apparent permeability across apical to basolateral side in human Caco2 cells at 10 uM after 15 to 60 mins; format: ADME, cell-based; conditions: Caco-2
How it was run: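 Caco-2 monolayers washed with pre-warmed HBSS, then donor solution applied. Transport run with apical pH 6.5 and basolateral pH 7.4. Monolayer integrity checked by TEER and by mannitol permeability. Papp derived from transport rates.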

[7] = Intrinsic clearance in human liver microsomes at 1 uM after 5 to 40 mins by LC-MS/MS analysis in presence of NADPH; format: ADME; conditions: read-out: CLH
How it was run: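 Pooled liver microsomes (0.5 mg/ml) with compound at 1 μM in 0.1 M phosphate buffer pH 7.4. Reaction started with NADPH 1 mM. Sampled at 0, 5, 15 and 40 min in duplicate, quenched with acetonitrile containing warfarin, then LC-MS/MS.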

Cc1ccc(NC(=O)c2cc(-n3cc4ccc(C(=O)O)cc4n3)ccc2N2CCCCC2)cc1 gave a half-life at 1 µM [1] greater than 2 h, an EC50 (Bile acid receptor) greater than 100 µM and an EC50 [2] greater than 100 µM. It also gave an efflux ratio at 10 µM [3] of 1.4, an Activity [4] of 97% and an EC50 [5] greater than 100 µM. For the same molecule, the EC50 (Lipoprotein lipase) was 6 µM, the Papp A→B at 10 µM [6] was 230 nm/s and the microsomal CLint at 1 µM [7] was less than 17 µL/min/mg.
